Results: ChEMBL document CHEMBL1138539, “Synthesis of new 2-(5-substituted-3-phenyl-2-pyrazolinyl)-1,3-thiazolino[5,4-b]quinoxaline derivatives and evaluation of their antiamoebic activity” (Eur J Med Chem, 2009)
pIC50: −log10 of the molar value. Each block holds one compound with its values, some of them ahead of it.

Tests used:
Entamoeba histolytica [1] = assay: Antiamnesic activity against Entamoeba histolytica HM-1:IMSS after 72 hrs by trypan blue exclusion method; format: functional, organism-based
How it was run: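 Trophozoites grown in TYIS-33 medium and tested by microdilution; amoebae counted by haemocytometer, viability confirmed by trypan blue exclusion. Compounds in DMSO (1 mg/ml stock), two-fold serial dilutions, with medium blanks and untreated controls. After incubation, wells washed in warm 0.9% NaCl, methanol-fixed, eosin-stained, dye released in 0.1 N NaOH, OD 490 nm. IC50 from linear regression of % inhibition versus log dose.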

[2] = Cytotoxicity against human kidney epithelial cells after 44 hrs by MTT assay; format: ADME, cell-based; details: Epithelial cell
[3] = Safety index, ratio of IC50 for human kidney epithelial cells to IC50 for Entamoeba histolytica HM-1:IMSS
Entamoeba histolytica [4] = assay: Antiamoebic activity against Entamoeba histolytica HM-1:IMSS after 72 hrs by microdilution method

SMILES: Cc1ccc(/C=C/C(=O)c2ccccc2)cc1
pIC50 (Entamoeba histolytica [1]): 5.67

pIC50 (Entamoeba histolytica [4]): 5.70
SMILES: O=C(/C=C/c1ccc(Cl)c(Cl)c1)c1ccccc1
pIC50 [2]: < 4.30 | selectivity ratio ([3]; human kidney epithelial cells): > 24.9

SMILES: CC(C)c1ccccc1/C=C/C(=O)c1ccccc1
pIC50 [2]: < 4.34 | pIC50 (Entamoeba histolytica [1]): 5.46 | selectivity ratio ([3]; human kidney epithelial cells): > 13.2

pIC50 (Entamoeba histolytica [4]): 5.59
SMILES: O=C(/C=C/c1ccccc1Cl)c1ccccc1
pIC50 [2]: < 4.30 | selectivity ratio ([3]; human kidney epithelial cells): > 19.2

SMILES: CCc1ccccc1/C=C/C(=O)c1ccccc1
pIC50 [2]: < 4.30 | pIC50 (Entamoeba histolytica [1]): 5.75 | selectivity ratio ([3]; human kidney epithelial cells): > 27.9

SMILES: Cc1ccc(C2CC(c3ccccc3)=NN2C(N)=S)cc1 (stereo not given)
pIC50 [2]: < 4.30 | pIC50 (Entamoeba histolytica [1]): 5.80 | selectivity ratio ([3]; human kidney epithelial cells): > 31.7

SMILES: Cc1ccc(C2CC(c3ccccc3)=NN2c2nc3nc4ccccc4nc3s2)cc1 (stereo not given)
pIC50 [2]: < 4.85 | pIC50 (Entamoeba histolytica [1]; in the assay text read “Antiamoebic” for “Antiamnesic”): 6.52 | selectivity ratio ([3]; human kidney epithelial cells): > 46.4

pIC50 (Entamoeba histolytica [4]): 5.49
SMILES: Cc1cc(C)c(C2CC(c3ccccc3)=NN2c2nc3nc4ccccc4nc3s2)c(C)c1 (stereo not given)
pIC50 [2]: < 4.46 | selectivity ratio ([3]; human kidney epithelial cells): > 10.8

SMILES: CCc1ccccc1C1CC(c2ccccc2)=NN1C(N)=S (stereo not given)
pIC50 [2]: < 4.30 | pIC50 (Entamoeba histolytica [1]): 5.79 | selectivity ratio ([3]; human kidney epithelial cells): > 31.1

pIC50 (Entamoeba histolytica [4]): 6.64
SMILES: CC(C)c1ccccc1C1CC(c2ccccc2)=NN1C(N)=S (stereo not given)
pIC50 [2]: < 4.30 | selectivity ratio ([3]; human kidney epithelial cells): > 217

pIC50 (Entamoeba histolytica [4]): 6.05
SMILES: Clc1cccc(C2CC(c3ccccc3)=NN2c2nc3nc4ccccc4nc3s2)c1Cl (stereo not given)
pIC50 [2]: < 4.30 | selectivity ratio ([3]; human kidney epithelial cells): > 56.2

pIC50 (Entamoeba histolytica [4]): 5.72
SMILES: Clc1ccccc1C1CC(c2ccccc2)=NN1c1nc2nc3ccccc3nc2s1 (stereo not given)
pIC50 [2]: < 4.30 | selectivity ratio ([3]; human kidney epithelial cells): > 26.3

SMILES: c1ccc(C2=NN(c3nc4nc5ccccc5nc4s3)C(c3c[nH]c4ccccc34)C2)cc1 (stereo not given)
pIC50 [2]: < 4.74 | pIC50 (Entamoeba histolytica [1]): 5.89 | selectivity ratio ([3]; human kidney epithelial cells): > 14

pIC50 (Entamoeba histolytica [4]): 6.77
SMILES: CC(C)c1ccccc1C1CC(c2ccccc2)=NN1c1nc2nc3ccccc3nc2s1 (stereo not given)
pIC50 [2]: < 4.30 | selectivity ratio ([3]; human kidney epithelial cells): > 294

SMILES: O=C(/C=C/c1c[nH]c2ccccc12)c1ccccc1
pIC50 [2]: < 4.36 | pIC50 (Entamoeba histolytica [1]): 5.74 | selectivity ratio ([3]; human kidney epithelial cells): > 24.4

SMILES: NC(=S)N1N=C(c2ccccc2)CC1c1c[nH]c2ccccc12 (stereo not given)
pIC50 [2]: < 4.27 | pIC50 (Entamoeba histolytica [1]): 5.75 | selectivity ratio ([3]; human kidney epithelial cells): > 30.5

pIC50 (Entamoeba histolytica [4]): 5.65
SMILES: NC(=S)N1N=C(c2ccccc2)CC1c1ccccc1Cl (stereo not given)
pIC50 [2]: < 4.30 | selectivity ratio ([3]; human kidney epithelial cells): > 22.4

pIC50 (Entamoeba histolytica [4]): 5.85
SMILES: Cc1cc(C)c(/C=C/C(=O)c2ccccc2)c(C)c1
pIC50 [2]: < 4.30 | selectivity ratio ([3]; human kidney epithelial cells): > 35.5

SMILES: NC(=S)N1N=C(c2ccccc2)CC1c1ccccc1 (stereo not given)
pIC50 [2]: < 4.30 | pIC50 (Entamoeba histolytica [1]): 5.79 | selectivity ratio ([3]; human kidney epithelial cells): > 31.1

pIC50 (Entamoeba histolytica [4]): 5.36
SMILES: Cc1cc(C)c(C2CC(c3ccccc3)=NN2C(N)=S)c(C)c1 (stereo not given)
pIC50 [2]: < 4.30 | selectivity ratio ([3]; human kidney epithelial cells): > 11.4

SMILES: c1ccc(C2=NN(c3nc4nc5ccccc5nc4s3)C(c3ccccc3)C2)cc1 (stereo not given)
pIC50 [2]: < 4.30 | pIC50 (Entamoeba histolytica [1]): 5.83 | selectivity ratio ([3]; human kidney epithelial cells): > 33.5

SMILES: CCc1ccccc1C1CC(c2ccccc2)=NN1c1nc2nc3ccccc3nc2s1 (stereo not given)
pIC50 [2]: < 4.30 | pIC50 (Entamoeba histolytica [1]): 5.83 | selectivity ratio ([3]; human kidney epithelial cells): > 33.5

SMILES: O=C(/C=C/c1ccccc1)c1ccccc1 [CHALCONE]
pIC50 [2]: < 4.30 | pIC50 (Entamoeba histolytica [1]): 5.77 | selectivity ratio ([3]; human kidney epithelial cells): > 29.4

pIC50 (Entamoeba histolytica [4]): 5.74
SMILES: Cc1ncc([N+](=O)[O-])n1CCO [METRONIDAZOLE]
pIC50 [2]: < 4.00 | selectivity ratio ([3]; epithelial cell): > 55.6
